Experimental data as given in publication PMC5741288 (Pain Reports, 2016).
Marks after values point to notes of the source that are not given here.

Test: Treatment-emergent adverse events, tolerability
Type: in vivo, healthy men
How it was run: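 Healthy men received single oral tablet doses (part 1: 1–225 mg; part 2: 10, 50 mg) or placebo under double-blind randomisation. Treatment-emergent adverse events were recorded along with clinical laboratory tests, ECG, oral temperature, vital signs and physical examinations, through follow-up.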

## CC(C)(O)c1ccccc1-c1ccc2[nH]c(/C=C/c3ccc(C(F)(F)F)cc3)nc2c1 [JNJ-39439335, trans-2-(2-{2-[2-(4-Trifluoromethyl-phenyl)-vinyl]-1H-benzimidazol-5-yl}-phenyl)-propan-2-ol]
Part 1, 30 mg (N = 5)
  TEAE Burning sensation: 0 n (%)
  TEAE Chills: 0 n (%)
  TEAE Dizziness: 1 (20) n (%)
  TEAE Dizziness postural: 0 n (%)
  TEAE Dysgeusia: 1 (20) n (%)
  TEAE Fatigue: 0 n (%)
  TEAE Feeling cold: 5 (100) n (%)
  TEAE Feeling hot: 4 (80) n (%)
  TEAE Headache: 0 n (%)
  TEAE Hematoma: 0 n (%)
  TEAE Hyperhidrosis: 0 n (%)
  TEAE Hypoesthesia: 0 n (%)
  TEAE Hypogeusia: 0 n (%)
  TEAE Nausea: 0 n (%)
  TEAE Orthostatic hypotension: 1 (20) n (%)
  TEAE Paresthesia: 0 n (%)
  TEAE Pruritus: 0 n (%)
  TEAE Pyrexia: 3 (60) n (%)
  TEAE Rhinitis: 0 n (%)
  TEAE Thermal burn: 1 (20) n (%)
  TEAE Thermohypoesthesia: 3 (60) n (%)
  Total no. participants with AEs: 5 (100) n (%)
Part 1, 60 mg (N = 6)
  TEAE Agusia: 0 n (%)
  TEAE Back pain: 0 n (%)
  TEAE Burning sensation: 0 n (%)
  TEAE Chills: 0 n (%)
  TEAE Dizziness: 0 n (%)
  TEAE Dizziness postural: 0 n (%)
  TEAE Dysgeusia: 1 (17) n (%)
  TEAE Fatigue: 0 n (%)
  TEAE Feeling cold: 4 (67) n (%)
  TEAE Feeling hot: 1 (17) n (%)
  TEAE Headache: 0 n (%)
  TEAE Hematoma: 0 n (%)
  TEAE Hyperhidrosis: 0 n (%)
  TEAE Hypoesthesia: 1 (17) n (%)
  TEAE Hypogeusia: 0 n (%)
  TEAE Nausea: 1 (17) n (%)
  TEAE Paresthesia: 0 n (%)
  TEAE Pruritus: 0 n (%)
  TEAE Pyrexia: 4 (67) n (%)
  TEAE Rhinitis: 0 n (%)
  TEAE Thermal burn: 0 n (%)
  TEAE Thermohypoesthesia: 1 (17) n (%)
  Total no. participants with AEs: 6 (100) n (%)
Part 1, 120 mg (N = 6)
  TEAE Agusia: 0 n (%)
  TEAE Back pain: 0 n (%)
  TEAE Burning sensation: 0 n (%)
  TEAE Chills: 1 (17) n (%)
  TEAE Dizziness: 1 (17) n (%)
  TEAE Dizziness postural: 1 (17) n (%)
  TEAE Dysgeusia: 0 n (%)
  TEAE Fatigue: 1 (17) n (%)
  TEAE Feeling cold: 1 (17) n (%)
  TEAE Feeling hot: 1 (17) n (%)
  TEAE Headache: 1 (17) n (%)
  TEAE Hematoma: 1 (17) n (%)
  TEAE Hyperhidrosis: 0 n (%)
  TEAE Hypoesthesia: 1 (17) n (%)
  TEAE Hypogeusia: 0 n (%)
  TEAE Nausea: 1 (17) n (%)
  TEAE Orthostatic hypotension: 0^a n (%)
  TEAE Paresthesia: 0 n (%)
  TEAE Pruritus: 1 (17) n (%)
  TEAE Pyrexia: 4 (67) n (%)
  TEAE Rhinitis: 0 n (%)
  TEAE Thermal burn: 0 n (%)
  TEAE Thermohypoesthesia: 4 (67) n (%)
  Total no. participants with AEs: 6 (100) n (%)
Part 1, 225 mg (N = 6)
  TEAE Agusia: 2 (33) n (%)
  TEAE Back pain: 0 n (%)
  TEAE Burning sensation: 5 (83) n (%)
  TEAE Chills: 1 (17) n (%)
  TEAE Dizziness: 1 (17) n (%)
  TEAE Dizziness postural: 0 n (%)
  TEAE Dysgeusia: 0 n (%)
  TEAE Fatigue: 0 n (%)
  TEAE Feeling cold: 2 (33) n (%)
  TEAE Feeling hot: 5 (83) n (%)
  TEAE Headache: 2 (33) n (%)
  TEAE Hematoma: 0 n (%)
  TEAE Hyperhidrosis: 1 (17) n (%)
  TEAE Hypoesthesia: 0 n (%)
  TEAE Hypogeusia: 0 n (%)
  TEAE Nausea: 0 n (%)
  TEAE Orthostatic hypotension: 1 (17) n (%)
  TEAE Paresthesia: 3 (50) n (%)
  TEAE Pruritus: 1 (17) n (%)
  TEAE Pyrexia: 3 (50) n (%)
  TEAE Rhinitis: 0 n (%)
  TEAE Thermal burn: 3 (50) n (%)
  TEAE Thermohypoesthesia: 5 (83) n (%)
  Total no. participants with AEs: 6 (100) n (%)
Part 1, 225-mg dose group
  Participants with burning feeling (not physical burn): 5 participants
Part 1, of 59 participants receiving JNJ-39439335
  Participants reporting at least 1 TEAE: 50 (85%) n (%)
Part 1, of the 89 participants who received JNJ-39439335 or placebo
  Participants with minor or first-degree burns: 4 participants
Part 1, participants receiving JNJ-39439335
  Thermohypoesthesia, participants: 23 (39%) n (%)
Part 2
  Thermohypoesthesia, participants: 70%
Part 2, 10 mg (N = 19)
  TEAE Disturbance in attention: 1 (5) n (%)
  TEAE Dizziness: 0 n (%)
  TEAE Dizziness postural: 0 n (%)
  TEAE Dysgeusia: 4 (21) n (%)
  TEAE Feeling cold: 9 (47) n (%)
  TEAE Feeling hot: 6 (32) n (%)
  TEAE Headache: 3 (16) n (%)
  TEAE Hyperhidrosis: 2 (11) n (%)
  TEAE Oropharyngeal pain: 1 (5) n (%)
  TEAE Paresthesia: 7 (37) n (%)
  TEAE Pyrexia: 8 (42) n (%)
  TEAE Thermal burn: 0 n (%)
  TEAE Thermohypoesthesia: 9 (47) n (%)
  Total no. participants with AEs: 17 (89) n (%)
Part 2, 50 mg (N = 20)
  TEAE Disturbance in attention: 2 (10) n (%)
  TEAE Dizziness: 2 (10) n (%)
  TEAE Dizziness postural: 1 (5) n (%)
  TEAE Dysgeusia: 5 (25) n (%)
  TEAE Feeling cold: 9 (45) n (%)
  TEAE Feeling hot: 8 (40) n (%)
  TEAE Headache: 3 (15) n (%)
  TEAE Hyperhidrosis: 2 (10) n (%)
  TEAE Oropharyngeal pain: 1 (5) n (%)
  TEAE Paresthesia: 9 (45) n (%)
  TEAE Pyrexia: 11 (55) n (%)
  TEAE Thermal burn: 2 (10) n (%)
  TEAE Thermohypoesthesia: 12 (60) n (%)
  Total no. participants with AEs: 19 (95) n (%)
Part 2, 50-mg dose
  Participants with minor burns of the mouth: 2 participants
Part 2, Total (N = 20)
  TEAE Disturbance in attention: 2 (10) n (%)
  TEAE Dizziness: 2 (10) n (%)
  TEAE Dizziness postural: 2 (10) n (%)
  TEAE Dysgeusia: 7 (35) n (%)
  TEAE Feeling cold: 13 (65) n (%)
  TEAE Feeling hot: 11 (55) n (%)
  TEAE Headache: 5 (25) n (%)
  TEAE Hyperhidrosis: 4 (20) n (%)
  TEAE Oropharyngeal pain: 2 (10) n (%)
  TEAE Paresthesia: 11 (55) n (%)
  TEAE Pyrexia: 12 (60) n (%)
  TEAE Thermal burn: 2 (10) n (%)
  TEAE Thermohypoesthesia: 14 (70) n (%)
  Total no. participants with AEs: 20 (100) n (%)
Parts 1 and 2
  Severe adverse events / withdrawals because of an adverse event: no severe adverse events reported
Single oral doses up to 225 mg
  Tolerability: well tolerated
